Laboratory results reported in ChEMBL document CHEMBL2046306, “Synthesis of 6-substituted 9-methoxy-11H-indeno[1,2-c]quinoline-11-one derivatives as potential anticancer agents” (Bioorg Med Chem, 2012).

Legend:
[1] = tested on: A549; test: Growth inhibition of human A549 cells after 48 hrs by sulforhodamine B assay; format: functional, cell-based; conditions: A549, 48 h
In short: (§1)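 NCI 60-line screen. Cells grown in RPMI 1640 with 5% FBS and 2 mM L-glutamine, seeded at 5000–40,000 cells/well, preincubated 24 h at 37 °C. Five 10-fold dilutions added, highest well concentration 10E-4 M. Incubated 48 h in 5% CO₂ at 100% humidity. Sulforhodamine B read-out by optical density; GI50 taken from dose-response curves versus control.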

[2] = tested on: NCI-H460; test: Antiproliferative activity against human NCI-H460 cells assessed as growth at 100 uM after 48 hrs by alamar blue assay; format: functional; conditions: NCI-H460, 48 h, read-out: Activity
In short: (§2)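 Single-dose prescreen in a three-line NCI panel (NCI-H460, MCF7, SF-268). Cells were inoculated and preincubated on microtiter plates, then exposed to test agent at 100 μM for 48 h. Alamar blue end-point. Growth is expressed as percent of untreated control cells.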

[3] = tested on: MCF7; test: Antiproliferative activity against human MCF7 cells assessed as growth at 100 uM after 48 hrs by alamar blue assay; format: functional; conditions: MCF7, 48 h, read-out: Activity; in short: as §2
[4] = tested on: SF-268; test: Antiproliferative activity against human SF268 cells assessed as growth at 100 uM after 48 hrs by alamar blue assay; format: functional; conditions: SF-268, 48 h, read-out: Activity; in short: as §2
[5] = tested on: CCRF-CEM; test: Growth inhibition of human CCRF-CEM cells after 48 hrs by sulforhodamine B assay; format: functional; in short: as §1
[6] = tested on: SR; test: Growth inhibition of human SR cells after 48 hrs by sulforhodamine B assay; format: functional
In short: (§3)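 NCI 60-line screen. Cells grown in RPMI 1640 with 5% FBS and 2 mM L-glutamine, seeded at 5000-40,000 cells/well and preincubated 24 h at 37 °C. Compounds added at five 10-fold dilutions, highest well concentration 10E-4 M. Exposure 48 h in 5% CO2 at 100% humidity. Endpoint is sulforhodamine B with optical density read-out. GI50 is the concentration giving 50% growth inhibition versus control.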

[7] = tested on: HCT-116; test: Growth inhibition of human HCT116 cells after 48 hrs by sulforhodamine B assay; format: functional; conditions: HCT-116, 48 h; in short: as §1
[8] = tested on: U-251; test: Growth inhibition of human U251 cells after 48 hrs by sulforhodamine B assay; format: functional; conditions: U-251, 48 h; in short: as §3
[9] = tested on: SK-MEL-5; test: Growth inhibition of human SK-MEL-5 cells after 48 hrs by sulforhodamine B assay; format: functional; conditions: SK-MEL-5, 48 h; in short: as §3
[10] = tested on: IGROV-1; test: Growth inhibition of human IGROV1 cells after 48 hrs by sulforhodamine B assay; format: functional; conditions: IGROV-1, 48 h; in short: as §1
[11] = tested on: RXF 393; test: Growth inhibition of human RXF393 cells after 48 hrs by sulforhodamine B assay; format: functional; conditions: RXF 393, 48 h; in short: as §3
[12] = tested on: DU-145; test: Growth inhibition of human DU145 cells after 48 hrs by sulforhodamine B assay; format: functional; conditions: DU-145, 48 h; in short: as §1
[13] = Growth inhibition of human Hs 578T cells after 48 hrs by sulforhodamine B assay; format: functional; in short: as §1
[14] = tested on: NCI-H460; test: Growth inhibition of human NCI-H460 cells after 48 hrs by sulforhodamine B assay; format: functional; conditions: NCI-H460, 48 h; in short: as §1

Compound	IC50 [1]	GI50 [5]	GI50 [1]	GI50 [7]	GI50 [8]	GI50 [9]	GI50 [12]	GI50 [14]	growth at 100 µM [2]	growth at 100 µM [3]	growth at 100 µM [4]	GI50 [6]	GI50 [10]	GI50 [11]	GI50 [13]
COc1ccc2c(c1)/C(=N\OCCCN)c1c-2c(N2CCNCC2)nc2ccccc12	0.64 µM														
CO/N=C1/c2cc(OC)ccc2-c2c(Nc3cccc(/C(C)=N/OC)c3)nc3ccccc3c21									82%	80%	92%				
COc1ccc(Nc2nc3ccccc3c3c2-c2ccc(OC)cc2C3=O)c(OC)c1									110%	103%	107%				
COc1ccc2c(c1)C(=O)c1c-2c(Nc2ccc(F)c(F)c2)nc2ccccc12									96%	106%	69%				
CN(C)CCCOc1ccc(-c2nc3ccc(OCCCN(C)C)cc3c3c2-c2ccc(OCCCN(C)C)cc2C3=O)cc1	0.68 µM														
COc1ccc2c(c1)C(=O)c1c-2c(Nc2ccc(F)cc2F)nc2ccccc12									96%	99%	68%				
CO/N=C1/c2cc(OC)ccc2-c2c(Nc3ccc(/C(C)=N/OC)cc3)nc3ccccc3c21									112%	89%	108%				
COc1ccc(Nc2nc3ccccc3c3c2-c2ccc(OC)cc2C3=O)cc1									69%	74%	65%				
COc1ccc2c(c1)C(=O)c1c-2c(Nc2ccc(OC)c(OC)c2)nc2ccccc12									68%	90%	41%				
COc1cccc(Nc2nc3ccccc3c3c2-c2ccc(OC)cc2C3=O)c1									83%	79%	87%				

More lines, main results first:

IC50 [1]	GI50 [5]	GI50 [1]	GI50 [7]	GI50 [8]	GI50 [9]	GI50 [12]	GI50 [14]	Compound	growth at 100 µM [2]	growth at 100 µM [3]	growth at 100 µM [4]	GI50 [6]	GI50 [10]	GI50 [11]	GI50 [13]
	28.2 µM	28.2 µM	28.2 µM	28.2 µM	28.2 µM	28.2 µM		COc1ccc2c(c1)/C(=N\O)c1c-2c(Nc2cccc(/C(C)=N/O)c2)nc2ccccc12	11%	84%	66%	28.2 µM	28.2 µM	28.2 µM	28.2 µM
	12.9 µM	17.7 µM	2.63 µM	3.09 µM	5.25 µM	11.8 µM	23.5 µM	COc1ccc2c(c1)C(=O)c1c-2c(Nc2cccc(C(C)=O)c2)nc2ccccc12	0%	17%	7%	21.4 µM	3.63 µM	9.77 µM	3.16 µM
	53.7 µM	53.7 µM	53.7 µM	53.7 µM	53.7 µM	53.7 µM		COc1ccc2c(c1)/C(=N\OC(C)=O)c1c-2c(Nc2cccc(/C(C)=N/OC(C)=O)c2)nc2ccccc12	96%	32%	43%	53.7 µM	53.7 µM	53.7 µM	53.7 µM
	52.5 µM	52.5 µM	52.5 µM	52.5 µM	52.5 µM	52.5 µM		COc1ccc2c(c1)/C(=N\OC(C)=O)c1c-2c(Nc2ccc(/C(C)=N/OC(C)=O)cc2)nc2ccccc12	37%	24%	36%	52.5 µM	52.5 µM	52.5 µM	52.5 µM
	15.1 µM	15.1 µM	15.1 µM	15.1 µM	15.1 µM	15.1 µM		COc1ccc2c(c1)C(=O)c1c-2c(Nc2ccc(Cl)cc2)nc2ccccc12	10%	96%	42%	15.1 µM	15.1 µM	15.1 µM	15.1 µM
	3.47 µM	3.47 µM	3.47 µM	3.47 µM	3.47 µM	3.47 µM		COc1ccc2c(c1)C(=O)c1c-2c(NCCN(C)C)nc2ccccc12	0%	0%	6%	3.47 µM	3.47 µM	3.47 µM	3.47 µM
	39.8 µM	39.8 µM	39.8 µM	39.8 µM	39.8 µM	39.8 µM		COc1ccc2c(c1)C(=O)c1c-2c(Nc2ccc(C(C)=O)cc2)nc2ccccc12	18%	61%	11%	39.8 µM	39.8 µM	39.8 µM	39.8 µM
	4.17 µM	1.45 µM	1.48 µM	2.29 µM	3.8 µM	2.04 µM	29.5 µM	COc1ccc2c(c1)/C(=N\O)c1c-2c(Nc2ccc(/C(C)=N/O)cc2)nc2ccccc12	0%	1%	2%	1.48 µM	15.1 µM	< 0.01 µM	7.08 µM
